Experimental data published in ChEMBL document CHEMBL4385599, “Neutral sphingomyelinase 2 inhibitors based on the 4-(1H-imidazol-2-yl)-2,6-dialkoxyphenol scaffold” (Eur J Med Chem, 2019).
pIC50: −log10 of the molar value.

Experiments:
[1] = molecular target: T1, Sphingomyelin phosphodiesterase 3 (Homo sapiens, UniProt Q9NY59); test: Inhibition of human recombinant nSMase expressed in HEK293 cells using sphingomyelin as substrate by alkaline phosphatase, choline oxidase and horseradish peroxidase dependent H2O2 detection based fluorescence coupled assay
T1 sequence (Q9NY59 whole entry): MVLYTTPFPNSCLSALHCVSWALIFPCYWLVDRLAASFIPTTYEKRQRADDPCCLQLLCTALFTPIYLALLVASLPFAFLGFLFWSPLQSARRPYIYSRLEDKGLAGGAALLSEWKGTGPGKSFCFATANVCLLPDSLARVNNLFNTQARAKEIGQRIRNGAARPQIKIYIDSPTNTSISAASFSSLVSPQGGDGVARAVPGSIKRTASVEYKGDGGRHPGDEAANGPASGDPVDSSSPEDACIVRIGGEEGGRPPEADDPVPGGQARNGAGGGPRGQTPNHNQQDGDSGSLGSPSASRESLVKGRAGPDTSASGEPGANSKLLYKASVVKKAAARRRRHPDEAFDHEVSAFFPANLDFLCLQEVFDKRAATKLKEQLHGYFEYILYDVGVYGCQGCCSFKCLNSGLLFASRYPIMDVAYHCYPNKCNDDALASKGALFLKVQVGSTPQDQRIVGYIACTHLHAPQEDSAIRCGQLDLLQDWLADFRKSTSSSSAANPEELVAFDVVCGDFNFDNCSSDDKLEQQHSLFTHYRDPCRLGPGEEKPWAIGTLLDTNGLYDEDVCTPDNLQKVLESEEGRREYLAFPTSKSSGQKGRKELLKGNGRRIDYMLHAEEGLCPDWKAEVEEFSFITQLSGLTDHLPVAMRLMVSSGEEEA
In short: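 Fluorescence-based coupled assay with human recombinant nSMase2, alkaline phosphatase and choline oxidase; IC50 values are mean ± SD of at least three experiments.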

[2] = species on record: Homo sapiens; test: Selectivity index, ratio of IC50 for choline oxidase (unknown origin) to IC50 for Inhibition of human recombinant nSMase expressed in HEK293 cells; assay type: cell-based
[3] = species on record: Homo sapiens; test: Selectivity index, ratio of IC50 for alkaline phosphatase (unknown origin) to IC50 for Inhibition of human recombinant nSMase expressed in HEK293 cells; assay type: cell-based
[4] = Selectivity index, ratio of IC50 for horseradish peroxidase to IC50 for Inhibition of human recombinant nSMase expressed in HEK293 cells; assay type: cell-based
[5] = Metabolic stability in mouse liver microsomes assessed as parent compound remaining at 5 uM in presence of NADPH regenerating system measured after 1 hr by LC/MS/MS method; assay type: ADME, Microsome
[6] = Metabolic stability in human liver microsomes assessed as parent compound remaining at 5 uM in presence of NADPH regenerating system measured after 1 hr by LC/MS/MS method; assay type: ADME, Microsome
[7] = molecular target: T2, Sphingomyelin phosphodiesterase 3 (Rattus norvegicus, UniProt O35049); test: Inhibition of rat brain neutral sphingomyelinase pre-incubated for 30 mins before p-nitrophenyl/phosphorylcholine substrate addition by spectrophotometry
T2 sequence (O35049 whole entry): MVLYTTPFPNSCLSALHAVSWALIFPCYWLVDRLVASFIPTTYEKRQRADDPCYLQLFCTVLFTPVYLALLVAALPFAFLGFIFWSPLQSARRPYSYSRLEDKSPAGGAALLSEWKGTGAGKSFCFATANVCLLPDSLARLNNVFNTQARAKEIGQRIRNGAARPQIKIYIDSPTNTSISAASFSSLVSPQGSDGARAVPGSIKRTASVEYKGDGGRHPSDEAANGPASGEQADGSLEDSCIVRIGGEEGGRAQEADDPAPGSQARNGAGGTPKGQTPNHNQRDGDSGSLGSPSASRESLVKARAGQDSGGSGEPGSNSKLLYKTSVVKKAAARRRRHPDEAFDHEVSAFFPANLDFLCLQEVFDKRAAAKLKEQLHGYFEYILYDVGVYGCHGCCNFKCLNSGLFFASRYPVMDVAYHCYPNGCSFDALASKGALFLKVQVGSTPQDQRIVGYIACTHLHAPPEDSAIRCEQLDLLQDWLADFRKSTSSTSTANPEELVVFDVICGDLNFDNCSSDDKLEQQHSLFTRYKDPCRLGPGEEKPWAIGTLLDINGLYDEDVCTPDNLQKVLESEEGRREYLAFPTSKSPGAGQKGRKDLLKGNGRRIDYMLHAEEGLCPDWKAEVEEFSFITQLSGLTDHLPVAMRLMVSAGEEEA

[8] = Drug level in CD-1 mouse treated with at 10 mg/kg, po 4-(4,5-Diisopropyl-1H-imidazol-2-yl)-2,6-dimethoxyphenol hydrochloride assessed as compound formation measured after 2 hrs by UPLC and LC-MS/MS analysis; assay type: ADME, organism-based; details: in vivo
In short: (§1)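 Male CD-1 mice (25–30 g), single oral gavage 10 mg/kg in 5% DMSO, 5% polysorbate 80, 90% saline; 3 mice per time point, sacrificed at 0.5 and 2 h. Cardiac blood into heparin, plasma by centrifugation; brains flash frozen. Acetonitrile extraction with losartan internal standard; quantified by UPLC–LC-MS/MS against calibration curves in naïve plasma/brain matrix.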

[9] = Metabolic stability in mouse liver microsomes assessed as parent compound remaining in presence of UDPGA at 5 uM measured after 1 hr by LC/MS/MS method; assay type: ADME, Microsome
In short: (§2)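 Glucuronidation: compound in 50 mM Tris-HCl pH 7.5 with microsomes 0.5 mg/mL, 8 mM MgCl2, 25 μg/mL alamethicin, preincubated at 37 °C; started with UDPGA 2 mM final, triplicate; 60 min; quenched with cold acetonitrile plus internal standard; parent remaining by LC/MS/MS; cofactor-free controls.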

[10] = Metabolic stability in human liver microsomes assessed as parent compound remaining in presence of UDPGA at 5 uM measured after 1 hr by LC/MS/MS method; assay type: ADME, Microsome; in short: as §2
[11] = Ratio of drug level in brain to plasma in CD-1 mouse at 10 mg/kg, po measured after 2 hrs by UPLC and LC-MS/MS analysis; assay type: ADME, organism-based; in short: as §1

Structure (SMILES): Oc1ccc(-c2nc(-c3ccccc3)c(-c3cccs3)[nH]2)cc1
- pIC50 [1]: 5.68
- Ratio IC50 [2]: < 5
- Ratio IC50 [3]: < 5
- Ratio IC50 [4]: < 5

Structure (SMILES): CCCCc1[nH]c(-c2cc(OC)c(O)c(OC)c2)nc1C
- Ratio IC50 [2]: > 5
- Ratio IC50 [3]: > 5
- Ratio IC50 [4]: > 5

Structure (SMILES): COc1cc(-c2nc(-c3ccccc3)c(C(C)C)[nH]2)cc(OC)c1O
- pIC50 [1]: 7.15
- Stability [5]: 94%
- Stability [6]: > 95%
- Ratio IC50 [2]: > 5
- Ratio IC50 [3]: > 5
- Ratio IC50 [4]: > 5

Structure (SMILES): COc1cc(-c2nc(-c3ccc(C)cc3)c(-c3ccc(C)cc3)[nH]2)cc(OC)c1O
- pIC50 [1]: 7.15
- Stability [5]: > 95%
- Stability [6]: > 95%
- Ratio IC50 [2]: > 5
- Ratio IC50 [3]: > 5
- Ratio IC50 [4]: > 5

Structure (SMILES): CCc1nc(-c2cc(OC)c(O)c(OC)c2)[nH]c1CC
- pIC50 [1]: 6.92
- Stability [5]: 75%
- Stability [6]: > 95%
- Ratio IC50 [2]: > 5
- Ratio IC50 [3]: > 5
- Ratio IC50 [4]: > 5

Structure (SMILES): COc1cc(-c2nc(-c3cccs3)c(-c3cccs3)[nH]2)cc(OC)c1O
- Ratio IC50 [2]: > 5
- Ratio IC50 [3]: > 5
- Ratio IC50 [4]: > 5

Structure (SMILES): Oc1c(OC2CCCC2)cc(-c2nc(-c3ccccc3)c(-c3cccs3)[nH]2)cc1OC1CCCC1
- pIC50 [1]: 6.92
- Ratio IC50 [2]: > 5
- Ratio IC50 [3]: > 5
- Ratio IC50 [4]: > 5

Structure (SMILES): O=C(/C=C\c1ccc(/C=C\C(=O)Nc2ccc(C3=NCCN3)cc2)cc1)Nc1ccc(C2=NCCN2)cc1
- pIC50 [7]: 6.00

Structure (SMILES): COc1ccc(-c2nc(-c3cc(OC)c(O)c(OC)c3)[nH]c2-c2ccc(OC)cc2)cc1
- Stability [5]: 73%
- Stability [6]: 75%
- Ratio IC50 [2]: > 5
- Ratio IC50 [3]: > 5
- Ratio IC50 [4]: > 5

Structure (SMILES): COc1cc(-c2nc(C)c(C)[nH]2)cc(OC)c1O
- pIC50 [1]: 6.28
- Ratio IC50 [2]: < 5
- Ratio IC50 [3]: < 5
- Ratio IC50 [4]: < 5

Structure (SMILES): Oc1ccccc1-c1nc(-c2ccccc2)c(-c2cccs2)[nH]1
- pIC50 [1]: < 4.00
- Ratio IC50 [2]: > 5
- Ratio IC50 [3]: > 5
- Ratio IC50 [4]: > 5

Structure (SMILES): COc1cc(-c2nc3c([nH]2)CCCC3)cc(OC)c1O
- pIC50 [1]: 6.38
- Ratio IC50 [2]: < 5
- Ratio IC50 [3]: < 5
- Ratio IC50 [4]: < 5

Structure (SMILES): COc1cc(-c2nc(-c3ccccc3)c(-c3cccs3)[nH]2)cc(OC)c1OC
- pIC50 [1]: < 4.00
- Ratio IC50 [2]: > 5
- Ratio IC50 [3]: > 5
- Ratio IC50 [4]: > 5

Structure (SMILES): CC(C)(C)Oc1cc(-c2nc(-c3ccccc3)c(-c3cccs3)[nH]2)cc(OC(C)(C)C)c1O
- pIC50 [1]: 6.28
- Ratio IC50 [2]: > 5
- Ratio IC50 [3]: > 5
- Ratio IC50 [4]: > 5

Structure (SMILES): COc1cc(-c2ncc[nH]2)cc(OC)c1O
- pIC50 [1]: 6.38
- Ratio IC50 [2]: > 5
- Ratio IC50 [3]: > 5
- Ratio IC50 [4]: > 5

Structure (SMILES): COc1cc(-c2nc(-c3ccccc3)c(-c3cccs3)[nH]2)ccc1O
- Ratio IC50 [2]: > 5
- Ratio IC50 [3]: > 5
- Ratio IC50 [4]: > 5

Structure (SMILES): COc1cc(-c2nc(-c3ccc(C)cc3)c[nH]2)cc(OC)c1O
- pIC50 [1]: 6.89
- Ratio IC50 [2]: > 5
- Ratio IC50 [3]: > 5
- Ratio IC50 [4]: > 5

Structure (SMILES): Oc1c(Cl)cc(-c2nc(-c3ccccc3)c(-c3cccs3)[nH]2)cc1Cl
- pIC50 [1]: < 4.00
- Ratio IC50 [2]: > 5
- Ratio IC50 [3]: > 5
- Ratio IC50 [4]: > 5

Structure (SMILES): COc1cc(OC)cc(-c2nc(-c3ccccc3)c(-c3cccs3)[nH]2)c1
- Ratio IC50 [2]: > 5
- Ratio IC50 [3]: > 5
- Ratio IC50 [4]: > 5

Structure (SMILES): Oc1cccc(-c2nc(-c3ccccc3)c(-c3cccs3)[nH]2)c1
- pIC50 [1]: < 4.00
- Ratio IC50 [2]: > 5
- Ratio IC50 [3]: > 5
- Ratio IC50 [4]: > 5

Structure (SMILES): COc1cc(-c2nc(-c3ccccc3)c(-c3ccccc3)[nH]2)cc(OC)c1O
- Stability [5]: > 95%
- Stability [6]: > 95%
- Ratio IC50 [2]: > 5
- Ratio IC50 [3]: > 5
- Ratio IC50 [4]: > 5

Structure (SMILES): COc1cc(-c2nc(C(C)C)c(C(C)C)[nH]2)cc(OC)c1O[C@@H]1O[C@H](C(=O)O)[C@@H](O)[C@H](O)[C@H]1O
- Drug uptake [8]: Active

Structure (SMILES): COc1cc(-c2nccs2)cc(OC)c1O
- pIC50 [1]: 4.70
- Ratio IC50 [2]: < 5
- Ratio IC50 [3]: < 5
- Ratio IC50 [4]: < 5

Structure (SMILES): CC(C)Oc1cc(-c2nc(-c3ccccc3)c(-c3cccs3)[nH]2)cc(OC(C)C)c1O
- pIC50 [1]: 7.40
- Stability [5]: 4%
- Stability [9]: > 95%
- Ratio IC50 [2]: > 5
- Ratio IC50 [3]: > 5
- Ratio IC50 [4]: > 5

Structure (SMILES): Oc1c(OCC(F)(F)F)cc(-c2nc(-c3ccccc3)c(-c3cccs3)[nH]2)cc1OCC(F)(F)F
- pIC50 [1]: 7.15
- Stability [5]: > 95%
- Stability [6]: 94%
- Ratio IC50 [2]: > 5
- Ratio IC50 [3]: > 5
- Ratio IC50 [4]: > 5

Structure (SMILES): COc1cc(-c2nc(-c3cccs3)c(-c3ccccc3)[nH]2)cc(OC)c1O
- Stability [5]: 95%
- Stability [6]: 95%
- Stability [9]: 67%
- Stability [10]: 50%
- BPR [11]: 17%

Structure (SMILES): COc1cc(-c2nc(C)c(-c3ccccc3)[nH]2)cc(OC)c1O
- Stability [5]: 82%
- Stability [6]: 95%
- Ratio IC50 [2]: > 5
- Ratio IC50 [3]: > 5
- Ratio IC50 [4]: > 5

Structure (SMILES): CCOc1cc(-c2nc(-c3ccccc3)c(-c3cccs3)[nH]2)cc(OCC)c1O
- pIC50 [1]: 8.00
- Stability [5]: 35%
- Ratio IC50 [2]: > 5
- Ratio IC50 [3]: > 5
- Ratio IC50 [4]: > 5

Structure (SMILES): COc1cc(-c2ncc(-c3ccccc3)[nH]2)cc(OC)c1O
- Ratio IC50 [2]: > 5
- Ratio IC50 [3]: > 5
- Ratio IC50 [4]: > 5

Structure (SMILES): COc1cc(-c2ncc(C)[nH]2)cc(OC)c1O
- pIC50 [1]: 6.66
- Ratio IC50 [2]: < 5
- Ratio IC50 [3]: < 5
- Ratio IC50 [4]: < 5

Structure (SMILES): COc1cc(-c2nc(-c3cccs3)c(C)[nH]2)cc(OC)c1O
- pIC50 [1]: 7.70
- Stability [5]: 95%
- Stability [6]: 73%
- Ratio IC50 [2]: > 5
- Ratio IC50 [3]: > 5
- Ratio IC50 [4]: > 5

Structure (SMILES): COc1cc(C2=NCCN2)cc(OC)c1O
- pIC50 [1]: < 4.00
- Ratio IC50 [2]: > 5
- Ratio IC50 [3]: > 5
- Ratio IC50 [4]: > 5

Structure (SMILES): COc1cc(-c2nc(-c3ccco3)c(-c3ccco3)[nH]2)cc(OC)c1O
- pIC50 [1]: 7.40
- Ratio IC50 [2]: > 5
- Ratio IC50 [3]: > 5
- Ratio IC50 [4]: > 5
